{"source": "ChEMBL document CHEMBL1154792", "about": "“chi-Conopeptide pharmacophore development: toward a novel class of norepinephrine transporter inhibitor (Xen2174) for pain” (J Med Chem, 2009)", "note": "Active and inactive are the calls of the source. The calls are words filed in the database; no cut-off is given here. Where a SMILES comes first, the peptide text is derived from it. Bridges are numbered along the chain shown (N, C = ends). [ ]: non-standard residue; d: D form. Pro(3S-OH) = O=C(O)[C@H]1NCC[C@@H]1O; pGlu = O=C1CC[C@@H](C(=O)O)N1", "data": [{"tested_on": "COS-7", "test": "Displacement of [3H]nisoxetine from rat NET expressed in COS7 cells", "assay_type": "cell-based", "conditions": "not given", "values": [{"smiles": "CC(C)C[C@@H]1NC(=O)[C@H](CCCCN)NC(=O)[C@H](Cc2ccc(O)cc2)NC(=O)CNC(=O)[C@@H]2CSSC[C@H](NC1=O)C(=O)N[C@@H](Cc1cnc[nH]1)C(=O)N[C@H](Cc1ccc(O)cc1)C(=O)N[C@H](C(=O)O)CSSC[C@H](NC(=O)[C@@H](NC(=O)CNC(=O)[C@@H]1CCC(=O)N1)C(C)C)C(=O)N2", "Activity": "Active"}]}, {"organism": "Rattus norvegicus", "test": "Toxicity in CCI rat pain model assessed as side effects", "assay_type": "organism-based", "conditions": "in vivo", "how_it_was_run": "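Rats with unilateral sciatic chronic constriction injury received a single intrathecal bolus via an implanted cannula 14 days after surgery, with morphine and vehicle as comparators. Compound-related behavioural observations were recorded alongside von Frey paw-withdrawal testing. Three animals per analogue.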", "values": [{"smiles": "CCCC[C@H](N)C(=O)NCC(=O)N[C@H](C(=O)N[C@H]1CSSC[C@@H](C(=O)O)NC(=O)[C@@H]2[C@@H](O)CCN2C(=O)[C@H](Cc2cnc[nH]2)NC(=O)[C@@H]2CSSC[C@H](NC1=O)C(=O)NCC(=O)N[C@@H](Cc1ccc(O)cc1)C(=O)N[C@@H](CCCCN)C(=O)N[C@@H](CC(C)C)C(=O)N2)C(C)C", "Activity": "Toxic"}, {"smiles": "CC(C)C[C@@H]1NC(=O)[C@H](CCCCN)NC(=O)[C@H](Cc2ccc(O)cc2)NC(=O)CNC(=O)[C@@H]2CSSC[C@H](NC1=O)C(=O)N[C@@H](Cc1cnc[nH]1)C(=O)N1CC[C@H](O)[C@H]1C(=O)N[C@H](C(=O)O)CSSC[C@H](NC(=O)[C@@H](NC(=O)CNC(=O)[C@H](N)CC(N)=O)C(C)C)C(=O)N2", "Activity": "Toxic"}, {"smiles": "CC(C)C[C@@H]1NC(=O)[C@H](CCCCN)NC(=O)[C@H](Cc2ccc(O)cc2)NC(=O)CNC(=O)[C@@H]2CSSC[C@H](NC1=O)C(=O)N[C@@H](Cc1cnc[nH]1)C(=O)N1CC[C@H](O)[C@H]1C(=O)N[C@H](C(=O)O)CSSC[C@H](NC(=O)[C@@H](NC(=O)CNC(=O)[C@H](N)CCCNC(=N)N)C(C)C)C(=O)N2", "Activity": "Toxic"}, {"smiles": "CC(C)C[C@@H]1NC(=O)[C@H](CCCCN)NC(=O)[C@H](Cc2ccc(O)cc2)NC(=O)CNC(=O)[C@@H]2CSSC[C@H](NC1=O)C(=O)N[C@@H](Cc1cnc[nH]1)C(=O)N1CC[C@H](O)[C@H]1C(=O)N[C@H](C(=O)O)CSSC[C@H](NC(=O)[C@@H](NC(=O)CNC(=O)[C@H](CC(N)=O)NC(=O)[C@@H](N)Cc1c[nH]c3ccccc13)C(C)C)C(=O)N2", "Activity": "Toxic"}]}, {"target": "Sodium-dependent noradrenaline transporter (Homo sapiens, UniProt P23975)", "sequence (P23975 whole entry)": "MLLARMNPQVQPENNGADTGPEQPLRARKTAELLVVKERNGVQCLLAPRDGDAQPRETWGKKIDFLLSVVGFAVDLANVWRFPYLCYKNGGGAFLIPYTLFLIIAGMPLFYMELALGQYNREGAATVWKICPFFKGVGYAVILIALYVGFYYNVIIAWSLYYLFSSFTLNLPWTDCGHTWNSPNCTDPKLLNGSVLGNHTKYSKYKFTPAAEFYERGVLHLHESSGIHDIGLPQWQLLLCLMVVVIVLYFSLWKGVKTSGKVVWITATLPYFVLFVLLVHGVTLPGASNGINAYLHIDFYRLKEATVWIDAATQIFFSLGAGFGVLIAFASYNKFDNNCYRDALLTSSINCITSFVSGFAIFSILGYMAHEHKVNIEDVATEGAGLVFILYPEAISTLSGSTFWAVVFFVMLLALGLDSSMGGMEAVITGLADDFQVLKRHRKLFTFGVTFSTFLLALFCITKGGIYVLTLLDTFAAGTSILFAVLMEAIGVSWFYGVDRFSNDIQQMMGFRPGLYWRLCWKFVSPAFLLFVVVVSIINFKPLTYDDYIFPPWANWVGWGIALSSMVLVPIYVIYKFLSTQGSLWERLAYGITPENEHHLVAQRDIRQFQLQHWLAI", "test": "Displacement of [3H]nisoxetine from human NET expressed in COS7 cells", "assay_type": "cell-based", "conditions": "COS-7", "how_it_was_run": "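Membranes from COS-7 cells transfected with human NET were incubated with [3H]nisoxetine (4.3 nM) with or without peptide (1 nM to 100 μM, triplicate) for 1 h at RT. Filter-retained radioactivity was counted by liquid scintillation, and values are given as pIC50. Data are means of 2–5 experiments in triplicate; peptide concentration was set by calibrated HPLC at 214 nm.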", "values": [{"smiles": "CC(C)C[C@@H]1NC(=O)[C@H](CCCCN)NC(=O)[C@H](Cc2ccc(O)cc2)NC(=O)CNC(=O)[C@@H]2CSSC[C@H](NC1=O)C(=O)N[C@@H](Cc1cnc[nH]1)C(=O)N[C@H](Cc1ccc(O)cc1)C(=O)N[C@H](C(=O)O)CSSC[C@H](NC(=O)[C@@H](NC(=O)CNC(=O)[C@@H]1CCC(=O)N1)C(C)C)C(=O)N2", "Activity": "Active"}, {"smiles": "CC(C)C[C@@H]1NC(=O)[C@H](CCCCN)NC(=O)[C@H](Cc2ccc(O)cc2)NC(=O)CNC(=O)[C@@H]2CSSC[C@H](NC1=O)C(=O)N[C@@H](Cc1cnc[nH]1)C(=O)N1CC[C@H](O)[C@H]1C(=O)N[C@H](C(=O)O)CSSC[C@@H](NC(=O)[C@@H](NC(=O)CNC(=O)[C@@H]1CCC(=O)N1)C(C)C)C(=O)N2", "Activity": "inactive"}, {"smiles": "CC(C)C[C@@H]1NC(=O)[C@H](CCCCN)NC(=O)[C@H](Cc2ccc(O)cc2)NC(=O)CNC(=O)[C@H]2CSSC[C@@H](NC1=O)C(=O)N[C@@H](Cc1cnc[nH]1)C(=O)N1CC[C@H](O)[C@H]1C(=O)N[C@H](C(=O)O)CSSC[C@H](NC(=O)[C@@H](NC(=O)CNC(=O)[C@@H]1CCC(=O)N1)C(C)C)C(=O)N2", "Activity": "inactive"}, {"smiles": "COc1ccc(C[C@H]2CC(=O)N[C@@H](CCCCN)C(=O)N[C@@H](CC(C)C)C(=O)N[C@H]3CSSC[C@H](NC(=O)[C@@H](NC(=O)[C@@H](NC(=O)CNC(=O)[C@@H]4CCC(=O)N4)C(C)C)CSSC[C@@H](C(=O)O)NC(=O)[C@@H]4[C@@H](O)CCN4C(=O)[C@H](Cc4cnc[nH]4)NC3=O)C(=O)NCC(=O)N2)cc1", "Activity": "inactive"}, {"smiles": "COc1ccc(C[C@H]2NC(=O)[C@H](Cc3cnc[nH]3)NC(=O)[C@@H]3CSSC[C@H](NC(=O)[C@@H](NC(=O)[C@@H](NC(=O)CNC(=O)[C@@H]4CCC(=O)N4)C(C)C)CSSC[C@@H](C(=O)O)NC2=O)C(=O)NCC(=O)N[C@@H](Cc2ccc(O)cc2)C(=O)N[C@@H](CCCCN)C(=O)N[C@@H](CC(C)C)C(=O)N3)cc1", "Activity": "Active"}, {"smiles": "CC(C)C[C@@H]1NC(=O)[C@H](CCCCN)NC(=O)[C@H](Cc2ccc(O)cc2)NC(=O)CNC(=O)[C@@H]2CSSC[C@H](NC1=O)C(=O)N[C@@H](Cc1cnc[nH]1)C(=O)N1CC[C@H](O)[C@H]1C(=O)N[C@@H](C(=O)O)CSSC[C@@H](NC(=O)[C@@H](NC(=O)CNC(=O)[C@@H]1CCC(=O)N1)C(C)C)C(=O)N2", "Activity": "Active"}, {"smiles": "CC(C)C[C@@H]1NC(=O)[C@H](CCCCN)NC(=O)[C@H]2CCCN2C(=O)CNC(=O)[C@@H]2CSSC[C@H](NC1=O)C(=O)N[C@@H](Cc1cnc[nH]1)C(=O)N1CC[C@H](O)[C@H]1C(=O)N[C@H](C(=O)O)CSSC[C@H](NC(=O)[C@@H](NC(=O)CNC(=O)[C@@H]1CCC(=O)N1)C(C)C)C(=O)N2", "Activity": "inactive"}, {"smiles": "CC(C)C[C@@H]1NC(=O)CNC(=O)[C@@H]2CSSC[C@H](NC(=O)[C@H](CC(C)C)NC(=O)[C@H](CCCCN)NC1=O)C(=O)N[C@@H](Cc1cnc[nH]1)C(=O)N1CC[C@H](O)[C@H]1C(=O)N[C@H](C(=O)O)CSSC[C@H](NC(=O)[C@@H](NC(=O)CNC(=O)[C@@H]1CCC(=O)N1)C(C)C)C(=O)N2", "note": "([pGlu]GVCCGLKLCH[Pro(3S-OH)]C-OH; disulfide 4-13, 5-10)", "Activity": "inactive"}, {"smiles": "CC(C)C[C@@H]1NC(=O)[C@H](CCCCN)NC(=O)[C@H](Cc2ccccc2)NC(=O)CNC(=O)[C@@H]2CSSC[C@H](NC1=O)C(=O)N[C@@H](Cc1cnc[nH]1)C(=O)N1CC[C@H](O)[C@H]1C(=O)N[C@H](C(=O)O)CSSC[C@H](NC(=O)[C@@H](NC(=O)CNC(=O)[C@@H]1CCC(=O)N1)C(C)C)C(=O)N2", "note": "([pGlu]GVCCGFKLCH[Pro(3S-OH)]C-OH; disulfide 4-13, 5-10)", "Activity": "inactive"}, {"smiles": "CC(C)C[C@@H]1NC(=O)[C@H](CCCCN)NC(=O)[C@H](CCC(N)=O)NC(=O)CNC(=O)[C@@H]2CSSC[C@H](NC1=O)C(=O)N[C@@H](Cc1cnc[nH]1)C(=O)N1CC[C@H](O)[C@H]1C(=O)N[C@H](C(=O)O)CSSC[C@H](NC(=O)[C@@H](NC(=O)CNC(=O)[C@@H]1CCC(=O)N1)C(C)C)C(=O)N2", "note": "([pGlu]GVCCGQKLCH[Pro(3S-OH)]C-OH; disulfide 4-13, 5-10)", "Activity": "inactive"}, {"smiles": "CC(C)C[C@@H]1NC(=O)[C@H](CCCCN)NC(=O)[C@H](Cc2ccc(O)cc2)NC(=O)CNC(=O)[C@@H]2CSSC[C@@H](NC1=O)C(=O)N[C@@H](Cc1cnc[nH]1)C(=O)N1CC[C@H](O)[C@H]1C(=O)N[C@H](C(=O)O)CSSC[C@H](NC(=O)[C@@H](NC(=O)CNC(=O)[C@@H]1CCC(=O)N1)C(C)C)C(=O)N2", "Activity": "inactive"}, {"smiles": "CC(C)C[C@@H]1NC(=O)[C@H](CCCCN)NC(=O)[C@H](Cc2ccc(O)cc2)NC(=O)CNC(=O)[C@@H]2CSSC[C@H](NC1=O)C(=O)N[C@@H](Cc1cccc3ccccc13)C(=O)N1CC[C@H](O)[C@H]1C(=O)N[C@H](C(=O)O)CSSC[C@H](NC(=O)[C@@H](NC(=O)CNC(=O)[C@@H]1CCC(=O)N1)C(C)C)C(=O)N2", "Activity": "Active"}, {"smiles": "CC(C)C[C@@H]1NC(=O)[C@H](CCCCN)NC(=O)[C@H](Cc2ccc(O)cc2)NC(=O)CNC(=O)[C@@H]2CSSC[C@H](NC1=O)C(=O)N[C@@H](Cc1c[nH]c3ccccc13)C(=O)N1CC[C@H](O)[C@H]1C(=O)N[C@H](C(=O)O)CSSC[C@H](NC(=O)[C@@H](NC(=O)CNC(=O)[C@@H]1CCC(=O)N1)C(C)C)C(=O)N2", "note": "([pGlu]GVCCGYKLCW[Pro(3S-OH)]C-OH; disulfide 4-13, 5-10)", "Activity": "Active"}, {"smiles": "CC(C)C[C@@H]1NC(=O)[C@H](CCCCN)NC(=O)[C@H](Cc2ccc(O)cc2)NC(=O)CNC(=O)[C@@H]2CSSC[C@H](NC1=O)C(=O)N[C@@H](CCCNC(=N)N)C(=O)N1CC[C@H](O)[C@H]1C(=O)N[C@H](C(=O)O)CSSC[C@H](NC(=O)[C@@H](NC(=O)CNC(=O)[C@@H]1CCC(=O)N1)C(C)C)C(=O)N2", "Activity": "Active"}]}]}
